This note sets out measurements from ChEMBL document CHEMBL1122104, “Ring contraction of oleandrose on the macrolide antibiotic oleandomycin with [(Methoxycarbonyl)sulfamoyl]triethylammonium hydroxide inner salt” (1982).

For test [1], the system named is Neisseria sicca. The test can be described thus: In vitro antibacterial activity against Neisseria sicca (66C000), and minimum inhibitory concentration was determined. The format is functional. In outline: (§1)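 Broth dilution MIC determination, done per a previously described procedure. Each value is the mean of two determinations.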
The test system of test [2] is Staphylococcus aureus. The test can be described thus: In vitro for antibacterial activity against Staphylococcus aureus (01A400), and minimum inhibitory concentration was determined. The format is functional. In outline:
as §1

Test [3] concerns Streptococcus pneumoniae. The test can be described thus: In vitro antibacterial activity against Streptococcus pneumoniae (02J012), and minimum inhibitory concentration was determined. The format is functional. In outline:
as §1

Test [4] relates to Escherichia coli. The test can be described thus: In vitro antibacterial activity against Escherichia coli (51A125), and minimum inhibitory concentration was determined.
For test [5], the system named is Escherichia coli. The test can be described thus: In vitro antibacterial activity against Escherichia coli (51A470), and minimum inhibitory concentration was determined. The format is functional. In outline: as §1
For test [6], the system named is Bacillus subtilis. The test can be described thus: In vitro antibacterial activity against Bacillis subtilis (06A001), and minimum inhibitory concentration was determined. The format is functional. In outline: as §1
Test [7] relates to Staphylococcus aureus. The test is described as follows: In vitro for antibacterial activity against Staphylococcus aureus (01A111), and minimum inhibitory concentration was determined. The format is functional. The essentials:
as §1

For test [8], the system named is Staphylococcus aureus. The test can be described thus: In vitro antibacterial activity against Staphylococcus aureus (01A005), and minimum inhibitory concentration was determined. The format is functional. The essentials:
as §1

The test system of test [9] is Enterococcus faecalis. The test is described as follows: In vitro antibacterial activity against Streptococcus faecalis (02A006), and minimum inhibitory concentration was determined. The format is functional. The essentials: as §1
In test [10] the test system is Staphylococcus aureus. The test can be described thus: In vitro antibacterial activity against Staphylococcus aureus (01A052), and minimum inhibitory concentration was determined. The format is functional. In outline:
as §1

Test [11] has as its system Pasteurella multocida. The test can be described thus: In vitro antibacterial activity against Pasteurella multocida (59A0001), and minimum inhibitory concentration was determined. It counts as functional. In outline:
as §1

Test [12] concerns Streptococcus pyogenes. The test can be described thus: In vitro antibacterial activity against Streptococcus pyogenes (02C203), and minimum inhibitory concentration was determined. The format is functional. In outline:
as §1

Test [13] has as its system Escherichia coli. The test is described as follows: In vitro antibacterial activity against Escherichia coli (51A125), and minimum inhibitory concentration was determined. The format is functional. In outline: as §1
Test [14] concerns Neisseria sicca. The test is described as follows: In vitro antibacterial activity against Neisseria sicca (66C000), and minimum inhibitory concentration was determined.

Regarding `COC1CC(O[C@@H]2C(C)C(=O)O[C@H](C)[C@H](C)C(OC(C)=O)C(C)C(=O)[C@]3(CO3)C[C@H](C)[C@H](OC3OC(C)CC(N(C)C)[C@H]3O)[C@H]2C)OC(C)[C@@H]1O` (some centres undefined), the MIC in test [1] was 1.56; in test [2], 1.56; in test [3], below 0.01; in [4] it was 400; in test [5], 6.25; in test [6], 0.78. In addition, the MIC in [7] amounted to 0.78; in [8], 0.39; in [9], 1.56; in test [10] it was 0.39; in test [11], 6.25; in test [12], 0.1.
As for `C=CC1O[C@@H](O[C@@H]2C(C)C(=O)O[C@H](C)[C@H](C)C(OC(C)=O)C(C)C(=O)[C@]3(CO3)C[C@H](C)[C@H](OC3OC(C)CC(N(C)C)[C@H]3O)[C@H]2C)C[C@@H]1OC` (some centres undefined), the MIC in test [13] was above 800; in test [2], 25; in [3] it was below 0.01; in [5] it was 50; in test [14], 6.25; in [6], 1.56. Besides, the MIC in [7] is reported as 0.78; in [8] it was 3.12; in test [9], 12.5; in test [10], 6.25; in test [11] it was 50; in test [12] it was 0.39.
